Screening results as filed in PubChem BioAssay.
Rows were chosen to be rich in hits. Some 3.7% of all compounds tested hit in one or more screens of this group.
Mdm2 ligase inh = Mdm2 E3 ligase (human) inhibition; Q00987; cell-based MDM2 ubiquitination luciferase reporter, 2 h; 0 = plate control, 100 = twice control, blank-subtracted; signal enhancement, % at 5 µM; actives 0.11% (n = 210,000); AID 1230;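 active = signal enhancement of 30% or more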;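 also: luminescence tracks abundance of the self-degrading MDM2-luciferase fusion protein; higher signal means inhibition of MDM2 E3 ligase activity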
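Buffer or medium: Cells held in DMEM | Assay system: Stable mammalian line carrying autodegrading MDM2–luciferase fusion reporter | Quantity: 2000 cells/well | Times: 4 h settle plus 2 h compound, 37 °C | Doses: One concentration, 5 µM, with 0.2% DMSO | Technique: Luminescence with SteadyLite reagent, 15 min at room temperature | Benchmarks: Plate controls and plate blanks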
Mdm2-MdmX inh = disrupts the human Mdm2-MdmX interaction; actives 3% (n = 330,000); AID 485346; inhibition, % at 8 µM; O15151+Q00987; SaOS-2 split-luciferase Mdm2/MdmX complementation, luminescence;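 active = inhibition of at least 50% at 8 µM in the primary screen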
B2AR ag = human beta-2 adrenergic receptor agonism by FAP | P07550 | Am2.2-beta2AR cells, FAP receptor internalization, flow cytometry | response, % (test concentration not listed) | actives 0.43% (n = 340,000);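 active = response above a set limit, near 3 SD of response in nonfluorescent compounds, cut at about 42% in these data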
Target sequence (P07550 whole entry, looked up): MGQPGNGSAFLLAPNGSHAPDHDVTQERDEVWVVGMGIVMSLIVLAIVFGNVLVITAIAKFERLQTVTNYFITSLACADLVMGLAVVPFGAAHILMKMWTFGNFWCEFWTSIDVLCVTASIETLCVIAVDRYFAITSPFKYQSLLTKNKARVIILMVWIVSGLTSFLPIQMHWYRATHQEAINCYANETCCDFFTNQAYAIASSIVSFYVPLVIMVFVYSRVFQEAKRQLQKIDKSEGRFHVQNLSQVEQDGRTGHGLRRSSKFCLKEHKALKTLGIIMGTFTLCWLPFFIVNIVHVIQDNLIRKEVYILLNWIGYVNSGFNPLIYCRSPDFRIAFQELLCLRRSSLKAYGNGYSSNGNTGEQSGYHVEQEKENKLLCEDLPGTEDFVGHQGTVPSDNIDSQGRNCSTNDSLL
XBP1 UPR activ = activators of adaptive arm of unfolded protein response (XBP1). CHO-XBP1 luciferase reporter, IRE1-XBP1 UPR activation, luminescence; percent of tunicamycin response, DMSO as zero. actives 0.33% (n = 330,000). activation, % at 20 µM;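 active = versus positive control, 20 µM dose yields 30% or more activation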;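 also: 100% = tunicamycin at 10 µg/mL and 0% = DMSO only wells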
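Signal: luciferase luminescence; Assay system: CHO-XBP1 luciferase reporter cells; Amount: one thousand reporter cells per well; Dosing: 20 µM single concentration, DMSO 1%; Benchmarks: high control tunicamycin 10 µg/mL final, low control DMSO vehicle only; Schedule: 6 h compound exposure at 37 °C, 5% CO2; Evaluation: percent activation relative to tunicamycin reference.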
Dynein transport = dynein cargo transport inhibition; 3617.4 mouse cells, GR-EGFP nuclear translocation imaging; test concentration mostly 20 µM; stimulated with dexamethasone, 1 µM; hits give low values; z-score, hits read low; actives 0.47% (n = 220,000);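 active = plate z-score of nuclear minus cytoplasmic receptor signal below a set negative limit, without overly bright fluorescence or cell loss, cut at about -3.5 in these data, passing the limit was not always enough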;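 also: z-score of nuclear minus cytoplasmic ring GR-EGFP intensity difference per well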
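medium = tetracycline-free induction medium containing charcoal-stripped FBS | also added = 1.0 µM final dexamethasone stimulus | schedule = 48 h induction, 1 h compound, 30 min dex at 37 °C | technique = fixed, Hoechst-stained cells imaged at 10x for EGFP | measure = GR-EGFP nuclear translocation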
CHOP UPR activ = activators of apoptotic arm of unfolded protein response (CHOP). activation, % at 10 µM. AID 449763. CHO-CHOP luciferase reporter, UPR activation, luminescence; percent of tunicamycin response over DMSO baseline. actives 0.34% (n = 330,000);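 active = at 10 µM dose, activation of 40% or more, normalized to positive control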;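 also: 100% = tunicamycin at 10 µg/mL and 0% = DMSO alone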
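System: CHO CHOP reporter cells. Amount: 500 cells per well. Buffer or medium: F12 medium, 10% FBS. Compound dosing: one dose, 10 µM in 0.5% DMSO. Incubation: 6 h compound exposure at 37 °C after overnight seeding. Technique: Steady-Glo luciferase luminescence. Benchmarks: tunicamycin and DMSO controls.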
Mdm2-MdmX conf = human Mdm2/MdmX binding inhibition, confirmed | shares compounds with Mdm2-MdmX inh | AID 489028 | luminescent assay | inhibition, % at 8 µM | actives 55% (n = 10,000); in the data active = inhibition above about 40%
Full FLuc ctr = counter-screen for Mdm2/MdmX inhibitors: full-length luciferase. shares compounds with Mdm2-MdmX inh. actives 77% (n = 6,200). SaOS-2 full-length luciferase counterscreen, luminescence. AID 504607. inhibition, % at 8 µM;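 active = mean inhibition at 8 µM reaching about 37%, which flags the compound as non-specific, limit read from the data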;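 also: p53-null SaOS-2 cells with luciferase driven by a doxycycline-inducible promoter; compound on cells about two nights before reading with doxycycline added after day one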
Numbers without * were called inactive; · = no result shown.

SMILES	Mdm2 ligase inh	Mdm2-MdmX inh	B2AR ag	XBP1 UPR activ	Dynein transport	CHOP UPR activ	Mdm2-MdmX conf	others
COc1ccc(S(=O)(=O)N2CCOc3ccccc32)cc1	·	61*	8	0	·	-2	63*	Full FLuc ctr=54*
Cc1ccc2c(c1)CCCN2CC(=O)N(C)c1c(N)n(Cc2ccccc2)c(=O)[nH]c1=O	·	15	4	0	·	1	·
COc1ccc(C(=O)N/N=C(\c2ccccc2)c2ccccn2)cc1	-8	·	-11	·	2.1	·	·
COc1ccc(C2/C(=C(/O)c3ccc4c(c3)CC(C)O4)C(=O)C(=O)N2CCCn2ccnc2)cc1OC (centres undefined)	·	·	-2	·	·	·	·
OCCCNc1c2ccccc2nc2ccccc12	·	79*	-12	-4	·	-3	82*	Full FLuc ctr=44*
COc1cccc(-n2sc3c(c2=S)-c2cc(OC)ccc2NC3(C)C)c1	-14	51*	3	3	1.1	0	39	Full FLuc ctr=76*
Cc1ccccc1NC1=C/C(=N\S(=O)(=O)c2ccc(C(=O)O)cc2)c2ccccc2C1=O	·	85*	17	2	·	6	22
COC(=O)c1cnn(-c2ccccc2)c1/C=N/NC(=S)Nc1ccc(Cl)cc1	-15	52*	-2	16	-0.3	6	54*	Full FLuc ctr=54*
CSc1ccc2c(c1)N(CCC1CCCCN1C)c1ccccc1S2 (centres undefined)	·	94*	32	0	4	2	27
C[C@]12c3[nH]c4ccc(Cl)cc4c3CCN1C(=O)[C@@H](CC(=O)NCc1cccc(C(F)(F)F)c1)C[C@@H]2C(=O)N1CCCCC1	·	81*	-1	11	·	8	2
CCC(C)Nc1ccc(NC(C)CC)cc1 (centres undefined)	·	97*	22	-7	·	5	68*	Full FLuc ctr=18
CCOC(=O)c1cnc(-c2ccccc2O)nc1Cl	9	9	14	-3	-0.44	-1	·
CC(OC(=O)CN1C(=O)NC2(CCCC2)C1=O)C(=O)c1ccccc1 (centres undefined)	·	9	4	4	·	0	·
CS(=O)(=O)c1ccc(-n2nnc3ccccc32)c([N+](=O)[O-])c1	·	-2	-3	0	·	2	·
COc1cccc(NC(=S)N2CCN(C(c3ccccc3)c3ccccc3)CC2)c1	-9	79*	13	-1	0.61	1	42*	Full FLuc ctr=68*
CCC(=O)NC(c1ccc(C)cc1)c1cc(Cl)c2cccnc2c1O (centres undefined)	·	79*	1	2	·	3	55*	Full FLuc ctr=24
Cc1cc(/C=c2\sc3nc4ccccc4n3c2=O)c(C)n1-c1ccc(C(=O)O)cc1	-17	·	-5	·	0.78	·	·
O=C(c1ccc(S(=O)(=O)Cc2ccccc2Cl)c([N+](=O)[O-])c1)N1CCN(c2ccccn2)CC1	-17	75*	4	-3	-1	2	64*	Full FLuc ctr=39*
CC(C)C(=O)NC(c1cccs1)c1cc([N+](=O)[O-])c2cccnc2c1O (centres undefined)	-7	68*	2	-2	0.33	2	70*	Full FLuc ctr=57*
Cn1cnc([N+](=O)[O-])c1N=C(N)N	-11	15	0	1	1.3	-1	·
CN(C)CCCNc1ncnc2c1cnn2Cc1ccccc1Cl	·	2	-5	0	·	4	·
c1ccc(-c2nc(N3CCOCC3)c3ccccc3n2)nc1	3	43	-11	4	-1.1	-3	·
O=[N+]([O-])c1ccc(C2Oc3ccccc3C3CC(c4ccccc4)=NN32)s1 (centres undefined)	-6	·	·	·	-1	·	·
O=C(Nc1ccc([N+](=O)[O-])cc1Br)c1cc2ccccc2nc1Cl	·	85*	1	2	-0.35	1	13
CN(C)CCNCCCNc1c2ccccc2nc2cccc([N+](=O)[O-])c12	·	·	-3	·	·	·	·
SMILES	Mdm2 ligase inh	Mdm2-MdmX inh	B2AR ag	XBP1 UPR activ	Dynein transport	CHOP UPR activ	Mdm2-MdmX conf	others
COc1cc(-c2noc(C)c2C#Cc2ccccn2)cc(OC)c1OC	·	65*	-12	9	·	-1	78*	Full FLuc ctr=77*
CC(C)C(=O)Nc1ccc(Cl)cc1-c1nc2ccccc2[nH]c1=O	·	-15	-7	3	·	0	·
Cc1[nH]c2ccccc2c1C(=O)COC(=O)c1ccc2c(=O)n3c(nc2c1)CCC3	·	59*	0	0	0.28	-4	33
Cc1ccccc1-c1cc(C(=O)Nc2nc3c(s2)CCCC3)c2ccccc2n1	-19	62*	11	-1	-0.15	-1	48*	Full FLuc ctr=35
O=C(N/N=C/c1cccc(Cl)c1)c1c(O)c2c([nH]c1=O)CCCC2	-14	69*	-1	1	-0.21	4	-19
CCN(C(=O)CSc1ncccn1)c1c(N)n(Cc2ccccc2)c(=O)[nH]c1=O	·	-5	9	1	·	1	·
COc1cc(/C=C2\SC(N)=NC2=O)cc(OC)c1	·	51*	18	1	·	0	25
O=C(Nc1ccc(S(=O)(=O)N2CCCCCC2)cc1)c1[nH]ncc1[N+](=O)[O-]	·	52*	18	0	·	6	36
COc1ccc(CNC(=O)COC(=O)CN2C(=O)NC3(CCCC3)C2=O)cc1	·	-1	-10	-1	·	-2	·
CC1=C(C(=O)OCc2ccccc2)C(c2ccc([N+](=O)[O-])cc2)NC(=O)N1CCCCCC(=O)O (centres undefined)	·	-3	1	2	-0.015	3	·
O=C(NCCc1ccccc1)C1CCC(Cn2c(=O)c3ccccc3n(Cc3cccc(Cl)c3)c2=O)CC1 (centres undefined)	·	54*	-14	12	·	0	0
C=CCCC(=O)Nc1nc(C)c(-c2csc(Nc3cc(OC)ccc3OC)n2)s1	-3	66*	20	2	-0.61	0	60*	Full FLuc ctr=46*
COc1cc(OC)c2c(-c3ccccc3)cc(=O)oc2c1C(CCN1CCOCC1)c1ccc(N(C)C)cc1 (centres undefined)	·	11	5	12	·	4	·
COc1ccc(C(=S)N2CCOCC2)cc1OC(=O)c1ccccc1Cl	·	-3	2	3	·	2	·
COc1cccc(-n2c(SCC(=O)N3CCCCC3)nc3c([nH]c4ccccc43)c2=O)c1	-9	79*	-3	9	-0.28	3	31
Cc1ccc2nc(NC(=O)C3CCN(S(=O)(=O)c4cc([N+](=O)[O-])ccc4Cl)CC3)sc2c1	-11	67*	19	4	-0.19	9	67*	Full FLuc ctr=47*
CC(NC(=O)COC(=O)c1ccccc1SCC(=O)N1CCCC1)c1ccccc1 (centres undefined)	·	-7	-3	-2	·	1	·
